KDM4C inh – blocks human GASC-1 (KDM4C) demethylase activity; Q9H3R0; GST-KDM4C 2-372, H3K9me3 peptide, LANCE TR-FRET; inhibition, % at 12.5 µM; 0.15% of 96,000 active; AID 720574;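 active = mean replicate inhibition above about 25%, with at least 55% of replicates also reaching it, limit read from the data, passing the limit was not always enough; inconclusive = only one of those two conditions met; inactive = neither condition met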
Target sequence (Q9H3R0 2-372 limits assumed): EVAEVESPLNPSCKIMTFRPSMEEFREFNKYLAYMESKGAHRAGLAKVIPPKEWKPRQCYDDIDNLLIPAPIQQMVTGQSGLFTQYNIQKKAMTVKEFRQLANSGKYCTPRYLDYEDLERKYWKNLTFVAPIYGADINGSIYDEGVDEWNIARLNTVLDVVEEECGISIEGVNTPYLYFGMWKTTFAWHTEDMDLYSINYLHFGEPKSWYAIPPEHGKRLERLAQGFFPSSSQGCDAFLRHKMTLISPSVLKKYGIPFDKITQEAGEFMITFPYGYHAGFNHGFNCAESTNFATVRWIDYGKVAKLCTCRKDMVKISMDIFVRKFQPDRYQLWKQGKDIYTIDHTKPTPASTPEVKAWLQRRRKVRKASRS
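Assay system: GST-GASC-1 enzyme fragment 2-372 | Amount: 10 nM enzyme | Medium: HEPES buffer, pH 7.5, plus ascorbate | Reagent: H3K9me3 peptide substrate, Fe(II), 2-oxoglutarate | Doses: Single-point compound screen | Incubation: 30 min demethylation and 1 h detection at room temperature | Measured by: LANCE TR-FRET, excitation 340 nm, emissions 618 and 671 nm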
T cruzi growth-1 – blocks T. cruzi growth in NIH3T3 culture. T. cruzi beta-gal in NIH3T3, GalScreen luminescence, 90 h. inhibition, % at 8.34 µM. 5.9% of 77,000 active. AID 624255;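 active = mean inhibition above about 93%, with at least 55% of replicates each passing it, limit read from the data, passing the limit was not always enough; inconclusive = only one of those two conditions holds; inactive = neither condition holds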
IDH1 mut inh – IDH1 R132H (human) inhibition | 0.18% of 70,000 active | IDH1 R132H reductase, diaphorase/resazurin fluorescence, 60 min | O75874 | inhibition, % at 10 µM; in the data active = inhibition above about 34%; inconclusive = no clear call, values can overlap the other calls; inactive = below about 11%;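 also: 0% = DMSO and 100% = no enzyme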
Target sequence (O75874 whole entry R132H): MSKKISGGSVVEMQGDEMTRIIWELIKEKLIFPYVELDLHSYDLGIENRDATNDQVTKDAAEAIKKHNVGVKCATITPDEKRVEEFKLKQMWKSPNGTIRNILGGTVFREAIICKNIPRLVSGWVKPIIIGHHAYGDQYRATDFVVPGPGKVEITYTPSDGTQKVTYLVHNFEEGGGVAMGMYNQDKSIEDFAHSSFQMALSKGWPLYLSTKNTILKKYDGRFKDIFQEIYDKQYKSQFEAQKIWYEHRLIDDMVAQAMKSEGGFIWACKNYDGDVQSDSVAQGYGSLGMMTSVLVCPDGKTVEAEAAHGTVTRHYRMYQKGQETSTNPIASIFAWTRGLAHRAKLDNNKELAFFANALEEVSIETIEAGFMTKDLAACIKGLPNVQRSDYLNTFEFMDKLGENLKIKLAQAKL
T cruzi growth-2 – blocks T. cruzi growth in NIH3T3 host cells; T. cruzi beta-gal in NIH3T3, GalScreen luminescence, 90 h; AID 651739; 72% of 5,600 active; shares compounds with T cruzi growth-1; inhibition, % at 8.35 µM;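 active = mean replicate inhibition above about 95% and at least 55% of replicates individually reaching it, limit read from the data; inconclusive = only one of the two criteria is met; inactive = neither criterion is met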
T cruzi growth-3 – inhibitors of T. cruzi proliferation; shares compounds with T cruzi growth-1; T. cruzi beta-gal in NIH3T3, GalScreen luminescence, 90 h; inhibition, % at 2.09 µM; 21% of 5,600 active;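 active = mean inhibition above about 95%, with at least 55% of replicates also reaching it, limit read from the data; inconclusive = meets just one of the two conditions; inactive = meets neither condition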;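 also: plate controls were neutral control median for no effect and positive control median for full effect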
NIH3T3 tox – cytotoxicity in mouse NIH/3T3 fibroblasts; shares compounds with T cruzi growth-1; NIH/3T3 viability, CellTiter-Glo ATP luminescence, 90 h; cytotoxicity (signal decrease), % at 8.35 µM; 14% of 5,600 active; AID 651742;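 active = mean signal decrease across replicates above about 35% based on untreated-well scatter, with enough replicates individually passing, limit read from the data; inconclusive = no rule stated though some were filed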;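 also: 0% = median of neutral control wells and 100% = median of positive control wells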
3T3 cytotox 2 – kills mouse NIH/3T3 fibroblasts. inhibition, % at 24.9 µM. 56% of 5,600 active. shares compounds with T cruzi growth-1. AID 651744. NIH/3T3 viability, CellTiter-Glo ATP luminescence, 90 h;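 active = mean loss of cell viability signal at or above a set limit, and enough replicates individually reaching it; inconclusive = meets only the mean limit or only the replicate share; inactive = meets neither condition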;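 also: 0% = median of neutral control wells and 100% = median of positive control wells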
Numbers without * were called inactive; ? = inconclusive; . = not tested or not shown. Shown is part of a subset that was picked to be rich in hits.

SMILES	KDM4C inh	T cruzi growth-1	IDH1 mut inh	T cruzi growth-2	T cruzi growth-3	NIH3T3 tox	3T3 cytotox 2
C[C@H](CO)N1C[C@H](C)[C@H](CN(C)Cc2ccc(C(=O)Nc3ccccc3N)cc2)Oc2c(NC(=O)C3CCOCC3)cccc2C1=O	4.9	86.0	-0.4	.	.	.	.
C[C@@H]1CCCCO[C@H](CN(C)Cc2ccc(C(F)(F)F)cc2)[C@@H](C)CN([C@@H](C)CO)C(=O)c2cc(NS(=O)(=O)c3ccc(Cl)cc3)ccc2O1	1.0	89.5	.	.	.	.	.
O=C(C[C@@H]1CC[C@H]2[C@@H](COC[C@@H](O)CN2CCC(F)(F)F)O1)NCC1CCCCC1	0.6	65.4	.	.	.	.	.
CN(C)CCCNC(=O)[C@H]1[C@H](CO)[C@H]2Cn3c(ccc(-c4ccccc4)c3=O)[C@@H]1N2C	1.3	5.3	.	.	.	.	.
C[C@@H]1CN([C@@H](C)CO)C(=O)c2cc(NC(=O)Nc3ccc(F)cc3)ccc2O[C@@H](C)CCCCO[C@H]1CN(C)C(=O)C1CCCCC1	0.1	82.2	2.0	.	.	.	.
COC(=O)CNc1c(F)c(F)nc(F)c1F	.	.	-0.9	.	.	.	.
Cc1ccccc1S(=O)(=O)N1[C@H](C#N)[C@H](c2ccc(-c3ccccc3)cc2)[C@H]1CO	-1.2	103.4*	.	98.2*	65.9	40.5*	47.3*
N#C[C@@H]1[C@@H](c2ccc(-c3cncnc3)cc2)[C@H](CO)N1C(=O)C1CCC1	-2.3	102.7*	.	77.0	40.9	2.8	1.9
C[C@H]1CN([C@@H](C)CO)C(=O)c2cc(NC(=O)Nc3cccc4ccccc34)ccc2O[C@@H]1CN(C)Cc1ccc(Oc2ccccc2)cc1	-2.0	125.1*	3.5	97.7*	101.8*	41.0*	44.1*
O=C(C[C@@H]1C[C@@H]2c3cc(NS(=O)(=O)c4ccc(F)cc4)ccc3O[C@@H]2[C@H](CO)O1)NCc1ccc(Oc2ccccc2)cc1	0.5	105.0*	0.2	99.9*	-19.6	4.1	11.3
CCCNC(=O)N1C[C@H](C)[C@@H](OC)CN(C)C(=O)c2cc(NC(=O)CC)ccc2OC[C@@H]1C	-0.6	?	0.0	-17.4	-1.8	2.6	-4.9
COc1ccc(-c2ccc3c(c2)O[C@H](CN(C)C(C)=O)[C@@H](C)CN([C@@H](C)CO)S3(=O)=O)cc1	9.2	50.4	0.2	.	.	.	.
CO[C@@H]1CN(C)C(=O)c2cc(NC(=O)c3ccccc3F)ccc2OC[C@H](C)N(C(=O)c2ccccc2F)C[C@H]1C	1.6	25.9	0.2	.	.	.	.
Cc1c(CC(=O)O)c(=O)oc2cc(OCC(=O)O)ccc12	.	.	0.5	.	.	.	.
COC(=O)c1ccc(NC(=O)CSc2nnnn2-c2ccccc2OC)cc1	.	.	-0.2	.	.	.	.
O=C(C[C@@H]1CC[C@@H]2[C@H](COC[C@H](O)CN2Cc2ccc(Oc3ccccc3)cc2)O1)N1CCN(c2ccccc2)CC1	0.2	115.2*	.	87.6	69.6	3.8	103.9*
O=C(C1CCOCC1)N1CC[C@H]2[C@H](CO)Nc3ccc(-c4cccc(F)c4)cc3[C@H]21	-1.1	72.3	.	.	.	.	.
Cc1ccc(C(C)C)c(OCC(=O)Nc2cc(-c3nc4ccccc4o3)ccc2C)c1	.	.	0.1	.	.	.	.
CN1[C@@H]2c3ccc(-c4ccccc4)c(=O)n3C[C@@H]2[C@@H](CO)[C@@H]1C(=O)Nc1ccccc1	4.0	100.5*	.	91.9	15.9	4.3	18.1
CO[C@@H]1CN(C)C(=O)c2cc(NC(=O)c3cccc(F)c3)ccc2OC[C@@H](C)N(C(C)=O)C[C@@H]1C	-1.2	38.7	0.0	.	.	.	.
O=C(C[C@@H]1C[C@@H]2c3cc(NC(=O)CC4CC4)ccc3O[C@@H]2[C@H](CO)O1)NCCN1CCCCC1	1.7	-122.9	-0.4	.	.	.	.
COCC#Cc1ccc([C@@H]2[C@H](CO)N3CCCCN(Cc4ccncc4)C[C@@H]23)cc1	2.2	17.0	.	.	.	.	.
COc1ccc(S(=O)(=O)N(C)C[C@H]2Oc3c(NC(=O)c4nc5ccccc5s4)cccc3C(=O)N([C@@H](C)CO)C[C@H]2C)cc1	-2.3	15.6	.	.	.	.	.
Cc1ccc(S(=O)(=O)N(C)C[C@@H]2OCCCC[C@@H](C)Oc3ccc(NC(=O)NC4CCCCC4)cc3C(=O)N([C@@H](C)CO)C[C@H]2C)cc1	0.4	39.9	3.0	.	.	.	.
CC(C)C(NC=O)C(=O)OCC(O)C(O)C(O)C(O)COC(=O)C(NC=O)C(C)C (stereo unspecified)	.	.	0.1	.	.	.	.
SMILES	KDM4C inh	T cruzi growth-1	IDH1 mut inh	T cruzi growth-2	T cruzi growth-3	NIH3T3 tox	3T3 cytotox 2
OC[C@H]1[C@@H](c2ccc(/C=C/c3ccccc3)cc2)[C@@H]2CN(Cc3ccncc3)CCCCN12	1.4	95.1	.	.	.	.	.
Cc1cc(C(=O)Nc2cccc3c2O[C@H](CN(C)Cc2ccc(C(=O)Nc4ccccc4N)cc2)[C@@H](C)CN([C@@H](C)CO)C3=O)n(C)n1	-3.1	106.2*	.	106.2*	85.6	10.4	22.6
CC1(C)CC(=O)C=C(NCC2CCN(C(=S)Nc3ccccc3)CC2)C1	.	.	0.4	.	.	.	.
COC(=O)C[C@H]1C[C@H]2c3cc(NS(=O)(=O)c4ccc(OC)cc4)ccc3O[C@H]2[C@@H](CO)O1	-0.7	-28.1	-4.1	.	.	.	.
O=[N+]([O-])c1cccc(NC(=S)NCCn2cc(Br)cn2)c1	.	.	-0.5	.	.	.	.
O=C(NCc1ccc(F)cc1)[C@@H]1[C@@H](CO)[C@@H]2Cn3c(cccc3=O)[C@H]1N2Cc1cccnc1	0.1	99.9*	.	21.3	-7.6	16.5	-2.2
Cc1ccc(S(=O)(=O)NC(C)C(=O)Nc2ccc3c(c2)OCCO3)cc1 (stereo unspecified)	.	.	0.6	.	.	.	.
COC(=O)C1=C(C)NC(C)=C(C(=O)OC)C1c1cc(Br)ccc1OCC(N)=O	.	.	-0.3	.	.	.	.
OC[C@@H]1[C@@H](c2ccc(/C=C/c3ccccc3)cc2)[C@@H]2CN(Cc3ccncc3)CCCCN12	2.3	?	.	99.3*	73.7	28.6	106.3*
COCC(=O)N(C)C[C@@H]1Oc2ncc(C#CC3(O)CCCC3)cc2C(=O)N([C@H](C)CO)C[C@@H]1C	3.0	5.6	-0.4	.	.	.	.
Cc1ccc(S(=O)(=O)Nc2ccc3c(c2)C(=O)N([C@H](C)CO)C[C@@H](C)[C@@H](CN(C)S(=O)(=O)c2ccc(Cl)cc2)OCCCC[C@H](C)O3)cc1	1.4	117.1*	.	96.8*	106.8*	-24.3	7.8
C[C@H](CO)N1C[C@H](C)[C@@H](CN(C)Cc2ccc(Oc3ccccc3)cc2)Oc2ccc(NC(=O)c3ccncc3)cc2CC1=O	-0.8	97.0*	4.9	111.3*	39.9	11.6	105.5*
N#C[C@H]1[C@@H](c2ccc(C#CC3CCCCC3)cc2)[C@H](CO)N1S(=O)(=O)c1ccccc1	0.0	82.0	.	.	.	.	.
CCC(=O)N1CCCCN2[C@H](CO)[C@@H](c3ccc(-c4cccnc4)cc3)[C@@H]2C1	0.9	59.7	.	.	.	.	.
COc1ccc(CN(C)C[C@H]2Oc3ccc(NS(=O)(=O)c4ccc(OC)cc4)cc3CC(=O)N([C@H](C)CO)C[C@@H]2C)cc1	6.7	.	0.0	.	.	.	.
CO[C@@H](CN(C)S(=O)(=O)c1ccc(Cl)cc1)[C@H](C)CN([C@H](C)CO)S(=O)(=O)c1cccc(Cl)c1	-1.3	30.5	-0.6	.	.	.	.
C[C@H](CO)N1C[C@H](C)[C@@H](CN(C)Cc2ccc(C(F)(F)F)cc2)OCCCC[C@H](C)Oc2ccc(NS(C)(=O)=O)cc2C1=O	-0.2	92.8*	0.4	109.0*	32.4	21.0	53.5*
CC(C)CC#Cc1ccc2c(c1)O[C@H](CN(C)Cc1cncnc1)[C@@H](C)CN([C@H](C)CO)S2(=O)=O	2.3	103.4*	-3.3	94.4	106.4*	47.4*	60.6*
C[C@@H]1CCCCO[C@@H](CN(C)Cc2ccc(Cl)c(Cl)c2)[C@@H](C)CN([C@H](C)CO)C(=O)c2cc(NC(=O)Nc3ccc(F)cc3)ccc2O1	1.6	109.0*	.	101.1*	108.5*	-6.3	-1.8
C/C=C/c1ccc2c(c1)O[C@@H](CN(C)C(=O)Cc1ccncc1)[C@H](C)CN([C@H](C)CO)S2(=O)=O	-1.1	17.4	1.6	.	.	.	.
